Measured values published in publication PMC6392825 (ChemistryOpen, 2019).
Converted amounts (≈) assume the structure as drawn.

Assays:
[1] = Chemical antioxidant capacity, FRAP assay
[2] = Water solubility, shake flask method, 0.1 M phosphate buffer pH 6.8; assay type: physicochemical; conditions: 37 °C, pH 6.8, aqueous buffer, thermodynamic from solid
HepG2 [3] = assay: Cytotoxicity, mitochondrial activity; assay type: cell-based; conditions: Homo sapiens, HepG2, 72 h, read-out: IC50 MTT
Outline: (§1)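 Seeded at 20000 cells/well in DMEM and grown 24 h at 37 °C, 10% CO2. Medium was then replaced with serum-free medium holding test compound (25 mM DMSO stock) at various concentrations for 72 h, in triplicate; doxorubicin was the positive control. MTT (5 mg/mL stock in PBS) added for 2 h, formazan dissolved in DMSO, A570. IC50 derived from % surviving cells, reported as mean ± SD combined with SRB data.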

HT‐29 [4] = assay: Cytotoxicity, mitochondrial activity; assay type: cell-based; conditions: Homo sapiens, HT-29, 72 h, read-out: IC50 MTT
Outline: as §1

Caco‐2 [5] = assay: Cytotoxicity, mitochondrial activity; assay type: cell-based; conditions: Homo sapiens, Caco-2, 72 h, read-out: IC50 MTT
Outline: as §1

EA.hy926 [6] = assay: Cytotoxicity, mitochondrial activity; assay type: cell-based; conditions: Homo sapiens, EA.hy 926, 72 h, read-out: IC50 MTT
Outline: as §1

HepG2 [7] = assay: Cell growth inhibition, protein content; assay type: cell-based; conditions: Homo sapiens, HepG2, 72 h, read-out: IC50 SRB
Outline: (§2)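 Cell lines from ATCC, grown in DMEM+glutamax with 1% NEAA, 1% P/S and 10% FBS at 37 °C, 10% CO2. Seeded at 20000 cells/well for 24 h, then exposed to test compound (25 mM DMSO stock) for three days. Fixed with cold TCA for 1 h at 4 °C, stained 30 min with 0.4% SRB in 1% acetic acid, dissolved in 10 mM Tris, A490. Triplicate; IC50 given as mean ± SD combined with MTT data (n ≥ 3).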

HT‐29 [8] = assay: Cell growth inhibition, protein content; assay type: cell-based; conditions: Homo sapiens, HT-29, 72 h, read-out: IC50 SRB
Outline: as §2

Caco‐2 [9] = assay: Cell growth inhibition, protein content; assay type: cell-based; conditions: Homo sapiens, Caco-2, 72 h, read-out: IC50 SRB
Outline: as §2

EA.hy926 [10] = assay: Cell growth inhibition, protein content; assay type: cell-based; conditions: Homo sapiens, EA.hy 926, 72 h, read-out: IC50 SRB
Outline: as §2

HepG2 [11] = assay: Intracellular ROS assay; assay type: cell-based; conditions: for activity at 1 µM / activity at 10 µM: Homo sapiens, HepG2, read-out: Intracellular ROS, percentage compared to the untreated control cells (ROS/SRB)
Outline: (§3)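 Cells seeded at 20000/well and grown 24 h at 37 °C, 10% CO2, then treated with test compound at 10 and 1 μM in serum-free medium. NAC and doxorubicin served as controls. After a PBS wash, cells were loaded with 20 μM DCFH-DA for 30 min, washed, and held 1 h in phenol red-free DMEM. Fluorescence read at ex 485/em 535 nm and normalized to SRB in the same well. Reported as % of untreated control, n ≥ 3, two-tailed t-test with unequal variances.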

HT‐29 [12] = assay: Intracellular ROS assay; assay type: cell-based; conditions: for activity at 1 µM / activity at 10 µM: Homo sapiens, HT-29, read-out: Intracellular ROS, percentage compared to the untreated control cells (ROS/SRB)
Outline: as §3

Caco‐2 [13] = assay: Intracellular ROS assay; assay type: cell-based; conditions: for activity at 1 µM / activity at 10 µM: Homo sapiens, Caco-2, read-out: Intracellular ROS, percentage compared to the untreated control cells (ROS/SRB)
Outline: as §3

EA.hy926 [14] = assay: Intracellular ROS assay; assay type: cell-based; conditions: for activity at 1 µM / activity at 10 µM: Homo sapiens, EA.hy 926, read-out: Intracellular ROS, percentage compared to the untreated control cells (ROS/SRB)
Outline: as §3

| Structure (SMILES) | FRAP (curcumin equivalent per μM) [1] | FRAP (Trolox equivalent per μM) [1] | activity at 1 µM (HepG2 [11]) | activity at 10 µM (HepG2 [11]) | activity at 1 µM (HT‐29 [12]) | activity at 10 µM (HT‐29 [12]) | activity at 1 µM (Caco‐2 [13]) | activity at 10 µM (Caco‐2 [13]) | activity at 1 µM (EA.hy926 [14]) | activity at 10 µM (EA.hy926 [14]) | also measured |
| --- | --- | --- | --- | --- | --- | --- | --- | --- | --- | --- | --- |
| Cc1c(C)c2c(c(C)c1O)CCC(C)(C(=O)O)O2 (stereo not shown) [Trolox, reference compound] | 1.00 curcumin equivalent per μM |  |  |  |  |  |  |  |  |  |  |
| O=C(/C=C(O)/C=C/c1ccc2ccccc2n1)/C=C/c1c[nH]c2ccccc12 [3 k, (1E,4Z,6E)‐5‐Hydroxy‐1‐(1H‐indol‐3‐yl)‐7‐(quinolin‐2‐yl)hepta‐1,4,6‐trien‐3‐one] | 0.19 curcumin equivalent per μM | 0.20 Trolox equivalent per μM | 156 ± 13% | 197 ± 24.6% | 112 ± 10.8% | 116 ± 7.1% | 162 ± 21.7% | 168 ± 28.1% | 120 ± 9.2% | 126 ± 5.6% | solubility at 90 min [2]: 8.1 ± 0.1 µM (≈ 2.97 µg/mL); solubility at 24 h [2]: 9.6 ± 0.8 µM (≈ 3.52 µg/mL); IC50 (HepG2 [3]): 56.2 ± 1.6 µM; IC50 (HT‐29 [4]): 42 ± 2 µM; IC50 (Caco‐2 [5]): 44.7 ± 2.1 µM; IC50 (EA.hy926 [6]): 38.3 ± 1.7 µM; IC50 (HepG2 [7]): 54.1 ± 1 µM; IC50 (HT‐29 [8]): 43.8 ± 0.9 µM; IC50 (Caco‐2 [9]): 47.5 ± 0.2 µM; IC50 (EA.hy926 [10]): 53.2 ± 1.3 µM |
| CC(=O)N[C@@H](CS)C(=O)O [NAC, N‐acetyl‐L‐cysteine, reference compound] |  |  | 77.1 ± 7.8% | 63.1 ± 4.3% | 82.7 ± 3.4% | 75.3 ± 3.3% | 83.7 ± 6.2% | 83.5 ± 5.1% | 84.2 ± 4.8% | 76.6 ± 8.3% | change of intracellular ROS in words (HepG2 [11]; HepG2, vs untreated control, 10 and 1 μM): significant decrease in ROS generation; change of intracellular ROS in words (HT‐29 [12]; HT‐29, vs untreated control, 10 and 1 μM): significant decrease in ROS generation; change of intracellular ROS in words (Caco‐2 [13]; Caco‐2, vs untreated control, 10 and 1 μM): significant decrease in ROS generation; change of intracellular ROS in words (EA.hy926 [14]; EA.hy926, vs untreated control, 10 and 1 μM): significant decrease in ROS generation |
| O=C1O[C@H]([C@@H](O)CO)C(O)=C1O [Ascorbic acid, ascorbic acid, reference compound] | 0.57 curcumin equivalent per μM | 0.60 Trolox equivalent per μM |  |  |  |  |  |  |  |  |  |
| Cc1c(C)c2c(c(C)c1O)CC[C@@](C)(CCC[C@H](C)CCC[C@H](C)CCCC(C)C)O2 [α‐Tocopherol, α‐tocopherol, reference compound] | 0.68 curcumin equivalent per μM | 0.70 Trolox equivalent per μM |  |  |  |  |  |  |  |  |  |
